According to PMC10851409 (ACS Omega, 2024):

How the values were obtained:
[1] = target: T1, bovine serum albumin (BSA) (Bos taurus, UniProt P02769); test: UV–vis absorption titration of BSA; format: binding; details: pH 7.4; for Enthalpy ΔH / Entropy ΔS: from Kb at 298 and 308 K
How it was run: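 Peltier-thermostatted spectrophotometer, 1 cm quartz cell, 1 nm slit, spectra over 200–500 nm. BSA in PBS pH 7.4 titrated with test compound (2.46–22.22 μM) and read at 279 nm; ligand-alone absorbance also recorded. Run at 298 and 308 K. Kb taken from the […] of the Benesi–Hildebrand plot, A0/(A–A0) versus 1/[compound]; thermodynamic parameters derived from Kb at both temperatures.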

[2] = target: T1, bovine serum albumin (BSA); test: Steady-state fluorescence quenching of BSA; format: binding; details: for Number of binding sites n / Stern–Volmer constant Ksv / Bimolecular quenching rate parameter kq: 298 K; for Stern–Volmer constant Ksv: pH 7.4; for Bimolecular quenching rate parameter kq: τo = 10^–8 s; for Fluorescence quenching mechanism: BSA fluorescence, kq compared with 2.0 × 10^10 m^–1 s^–1
How it was run: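 BSA stock in PBS pH 7.4, with concentration set from absorbance (ε 43,824 M–1 cm–1); test compounds from DMSO stocks, 2.46–22.22 μM. Emission recorded in a 1.0 cm quartz cuvette at 298 K with excitation at 280 nm and 5 nm excitation/emission bandwidths. Stern–Volmer and modified Stern–Volmer plots analysed; kq calculated using τo of 10–8 s for native BSA.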

[3] = target: T1, bovine serum albumin (BSA); test: Time-resolved fluorescence decay of BSA; format: binding; details: 298 K; for α1 / α2 / α3 / τ1 / τ2 / τ3: triexponential fitting
How it was run: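 Time-correlated single-photon counting with pulsed nanosecond LED excitation at 280 nm, 298 K. Instrument response recorded with a scattering solution; 114 ps per channel. Decays fitted as a sum of exponentials by nonlinear least-squares reconvolution, with pre-exponential factors normalized to 1 and errors taken as three standard deviations. Fit judged by χ2 and weighted residuals; average lifetime from triexponential fits.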

Plasmodium falciparum = details: read-out: IC50 antiplasmodial; P. falciparum; cited from earlier work

T1 sequence (P02769 25-607): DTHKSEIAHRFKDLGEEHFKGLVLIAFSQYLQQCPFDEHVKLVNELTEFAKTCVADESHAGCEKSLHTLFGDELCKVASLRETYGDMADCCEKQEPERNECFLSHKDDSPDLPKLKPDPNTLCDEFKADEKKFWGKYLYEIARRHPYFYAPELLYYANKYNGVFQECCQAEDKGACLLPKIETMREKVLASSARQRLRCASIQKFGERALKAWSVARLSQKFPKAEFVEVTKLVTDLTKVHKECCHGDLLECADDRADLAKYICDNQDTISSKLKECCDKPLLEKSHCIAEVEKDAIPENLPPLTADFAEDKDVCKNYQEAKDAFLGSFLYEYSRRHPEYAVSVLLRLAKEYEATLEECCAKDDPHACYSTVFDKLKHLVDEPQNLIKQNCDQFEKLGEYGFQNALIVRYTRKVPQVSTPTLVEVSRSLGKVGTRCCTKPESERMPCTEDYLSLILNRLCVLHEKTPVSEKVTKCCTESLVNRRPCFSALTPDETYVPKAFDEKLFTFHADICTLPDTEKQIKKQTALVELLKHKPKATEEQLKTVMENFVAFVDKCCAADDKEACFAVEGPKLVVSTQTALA

Compound | Gibbs free energy ΔG ([1]; 298 K) | Gibbs free energy ΔG ([1]; 308 K) | Enthalpy ΔH [1] | Entropy ΔS [1] | Number of binding sites n [2] | Stern–Volmer constant Ksv [2] | Bimolecular quenching rate parameter kq [2] | Fluorescence quenching mechanism [2] | τavg (average fluorescence lifetime of BSA) ([3]; ligand 2.46 μm) | α1 ([3]; ligand 2.46 μm) | α2 ([3]; ligand 2.46 μm) | α3 ([3]; ligand 2.46 μm) | τ1 ([3]; ligand 2.46 μm) | τ2 ([3]; ligand 2.46 μm) | τ3 ([3]; ligand 2.46 μm) | τavg (average fluorescence lifetime of BSA) ([3]; ligand 9.52 μm) | α1 ([3]; ligand 9.52 μm) | α2 ([3]; ligand 9.52 μm) | α3 ([3]; ligand 9.52 μm) | τ1 ([3]; ligand 9.52 μm) | other results
C[C@H]1C(=O)CC[C@@H]2[C@]1(C)CC[C@H]1[C@@]2(C)CC[C@@]2(C)[C@@H]3CC(C)(C)CC[C@]3(C)CC[C@]12C [friedelin] | –20.52 kJ mol^–1 | –19.22 kJ mol^–1 | –59.26 kJ mol^–1 | –0.13 kJ mol^–1 | 1 | 1.47 × 10^4 L mol^–1 | 1.47 × 10^12 | static quenching | 6.6 | 8.67% | 55.5% | 35.83% | 2.2687 | 5.696 | 7.962 | 6.7 | 13.49% | 84.08% | 2.43% | 2.6997 | τ2 ([3]; ligand 9.52 μm): 6.576; τ3 ([3]; ligand 9.52 μm): 14.2863; τavg (average fluorescence lifetime of BSA) ([3]; ligand 16.09 μm): 6.8; α1 ([3]; ligand 16.09 μm): 9.59%; α2 ([3]; ligand 16.09 μm): 86.56%; α3 ([3]; ligand 16.09 μm): 3.85%; τ1 ([3]; ligand 16.09 μm): 2.21; τ2 ([3]; ligand 16.09 μm): 6.354; τ3 ([3]; ligand 16.09 μm): 14.127; τavg (average fluorescence lifetime of BSA) ([3]; ligand 22.22 μm): 6.5; α1 ([3]; ligand 22.22 μm): 25.73%; α2 ([3]; ligand 22.22 μm): 71.9%; α3 ([3]; ligand 22.22 μm): 2.37%; τ1 ([3]; ligand 22.22 μm): 3.978; τ2 ([3]; ligand 22.22 μm): 7.1; τ3 ([3]; ligand 22.22 μm): 1.075; IC50 (Plasmodium falciparum): 7.2 µM
CC(C)=CCc1c(O)c(CC=C(C)C)c2oc3c(O)ccc(O)c3c(=O)c2c1O [gartanin] | –24.28 kJ mol^–1 | –23.68 kJ mol^–1 | –42.16 kJ mol^–1 | –0.06 kJ mol^–1 | 1 | 2.57 × 10^4 L mol^–1 | 2.57 × 10^12 | static quenching | 6.2 | 26.45% | 67.78% | 5.77% | 2.971 | 6.871 | 0.8793 | 6.2 | 30.06% | 64.04% | 5.91% | 3.0512 | τ2 ([3]; ligand 9.52 μm): 6.967; τ3 ([3]; ligand 9.52 μm): 0.8022; τavg (average fluorescence lifetime of BSA) ([3]; ligand 16.09 μm): 6.1; α1 ([3]; ligand 16.09 μm): 28.92%; α2 ([3]; ligand 16.09 μm): 64.86%; α3 ([3]; ligand 16.09 μm): 6.22%; τ1 ([3]; ligand 16.09 μm): 2.945; τ2 ([3]; ligand 16.09 μm): 6.882; τ3 ([3]; ligand 16.09 μm): 0.8547; τavg (average fluorescence lifetime of BSA) ([3]; ligand 22.22 μm): 6.2; α1 ([3]; ligand 22.22 μm): 30.4%; α2 ([3]; ligand 22.22 μm): 60.86%; α3 ([3]; ligand 22.22 μm): 8.74%; τ1 ([3]; ligand 22.22 μm): 3.254; τ2 ([3]; ligand 22.22 μm): 7.004; τ3 ([3]; ligand 22.22 μm): 0.9952
